# Experimental data taken from ChEMBL document CHEMBL3525968, “Use of transporter knockdown Caco-2 cells to investigate the in vitro efflux of statin drugs” (Drug Metab Dispos, 2011).
# Experiments:
# [1] = Apparent permeability of the compound in P-gp knockdown human Caco2 cells at 10 uM up to 120 mins by reverse-phase liquid chromatography with triple-quadrupole tandem mass spectrometry analysis; type: ADME, cell-based; conditions: caco-2, 2 h
# [2] = Apparent permeability of the compound in MRP2 knockdown human Caco2 cells at 10 uM up to 120 mins by reverse-phase liquid chromatography with triple-quadrupole tandem mass spectrometry analysis; type: ADME, cell-based; conditions: caco-2, 2 h
# [3] = Apparent permeability of the compound in vector transfected human Caco2 cells at 10 uM up to 120 mins by reverse-phase liquid chromatography with triple-quadrupole tandem mass spectrometry analysis; type: ADME, cell-based; conditions: caco-2, 2 h
# [4] = Apparent permeability of the compound in BCRP knockdown human Caco2 cells at 10 uM up to 120 mins by reverse-phase liquid chromatography with triple-quadrupole tandem mass spectrometry analysis; type: ADME, cell-based; conditions: caco-2, 2 h
# MRP2 [5] = assay: Apparent permeability from basolateral to apical side of MRP2 knockdown human Caco2 cells at 10 uM up to 120 mins by reverse-phase liquid chromatography with triple-quadrupole tandem mass spectrometry analysis; type: ADME, cell-based, Caco-2
# Summary of the method: (§1)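 Knockdown verified by real-time PCR. Cells grown 3 weeks on collagen-coated polycarbonate Transwells. Bidirectional transport of 10 µM compound in HBSSg pH 7.4, with atenolol and propranolol co-dosed. Receiver sampled at 30–120 min, analysed by LC-MS/MS. Mean ± S.D., n = 3.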
# [6] = Apparent permeability from basolateral to apical side of vector transfected human Caco2 cells at 10 uM up to 120 mins by reverse-phase liquid chromatography with triple-quadrupole tandem mass spectrometry analysis; type: ADME, cell-based; conditions: Caco-2; summary of the method: as §1
# P-gp [7] = assay: Apparent permeability from basolateral to apical side of P-gp knockdown human Caco2 cells at 10 uM up to 120 mins by reverse-phase liquid chromatography with triple-quadrupole tandem mass spectrometry analysis; type: ADME, cell-based, Caco-2; summary of the method: as §1
# [8] = Efflux ratio of permeability from […] side in MRP2 knockdown human Caco2 cells at 10 uM up to 120 mins by reverse-phase liquid chromatography with triple-quadrupole tandem mass spectrometry analysis relative to vector transfected cells; type: ADME, cell-based; conditions: caco-2, 2 h
# Summary of the method: (§2)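 Caco-2 cells stably carrying lentiviral shRNA against MRP2 or non-targeting shRNA (vector control), kept under 10 µg/mL puromycin, knockdown confirmed by real-time PCR. Cells seeded at 60,000 cells/cm2 on collagen-coated polycarbonate Transwell membranes and grown 3 weeks. HBSS with 10 mM HEPES, 15 mM glucose, pH 7.4. Substrate at 10 µM, dosed apical or basolateral. Receiver sampled at 30, 60, 90, 120 min. Quantified by LC-MS/MS. Papp = VR/(A×C0)×dC/dt.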
# [9] = Efflux ratio of permeability from […] side in BCRP knockdown human Caco2 cells at 10 uM up to 120 mins by reverse-phase liquid chromatography with triple-quadrupole tandem mass spectrometry analysis; type: ADME, cell-based; conditions: caco-2, 2 h
# Summary of the method: as §1, with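 “Caco-2 (CRL-2102) stably transduced with lentiviral shRNA against P-gp, BCRP or MRP2, or non-targeting shRNA vector control, kept under 10 µg/mL puromycin. Knockdown” for “Knockdown”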
# [10] = Efflux ratio of permeability from […] side in P-gp knockdown human Caco2 cells at 10 uM up to 120 mins by reverse-phase liquid chromatography with triple-quadrupole tandem mass spectrometry analysis; type: ADME, cell-based; conditions: caco-2, 2 h
# Summary of the method: as §1, with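 “Caco-2 (CRL-2102) stably transduced with lentiviral shRNA against P-gp, BCRP or MRP2, or non-targeting shRNA vector control, kept under 10 µg/mL puromycin. Knockdown” for “Knockdown”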
# [11] = Efflux ratio of permeability from […] side in BCRP knockdown human Caco2 cells at 10 uM up to 120 mins by reverse-phase liquid chromatography with triple-quadrupole tandem mass spectrometry analysis relative to vector transfected cells; type: ADME, cell-based; conditions: caco-2, 2 h
# Summary of the method: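 Efflux ratio (B-A over A-B Papp) measured in shRNA knockdown Caco-2 monolayers and in non-targeting vector-control monolayers, both under puromycin selection. 10 µM compound in HBSSg pH 7.4. Receiver sampled 30–120 min, LC-MS/MS. Each knockdown ratio is expressed as a percentage of the vector-control ratio.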
# MRP2 [12] = assay: Efflux ratio of permeability from […] side in MRP2 knockdown human Caco2 cells at 10 uM up to 120 mins by reverse-phase liquid chromatography with triple-quadrupole tandem mass spectrometry analysis; type: ADME, cell-based, Caco-2; summary of the method: as §2
# BCRP [13] = assay: Apparent permeability from basolateral to apical side of BCRP knockdown human Caco2 cells at 10 uM up to 120 mins by reverse-phase liquid chromatography with triple-quadrupole tandem mass spectrometry analysis; type: ADME, cell-based, Caco-2; summary of the method: as §1
# BCRP [14] = assay: Apparent permeability from apical to basolateral side of BCRP knockdown human Caco2 cells at 10 uM up to 120 mins by reverse-phase liquid chromatography with triple-quadrupole tandem mass spectrometry analysis; type: ADME, cell-based, Caco-2
# Summary of the method: as §1, with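 “Caco-2 (CRL-2102) stably transduced with lentiviral shRNA against P-gp, BCRP or MRP2, or non-targeting shRNA vector control, kept under 10 µg/mL puromycin. Knockdown” for “Knockdown”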
# [15] = Apparent permeability from apical to basolateral side of vector transfected human Caco2 cells at 10 uM up to 120 mins by reverse-phase liquid chromatography with triple-quadrupole tandem mass spectrometry analysis; type: ADME, cell-based; conditions: Caco-2; summary of the method: as §2
# P-gp [16] = assay: Apparent permeability from apical to basolateral side of P-gp knockdown human Caco2 cells at 10 uM up to 120 mins by reverse-phase liquid chromatography with triple-quadrupole tandem mass spectrometry analysis; type: ADME, cell-based, Caco-2
# Summary of the method: as §1, with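 “Caco-2 (CRL-2102) stably transduced with lentiviral shRNA against P-gp, BCRP or MRP2, or non-targeting shRNA vector control, kept under 10 µg/mL puromycin. Knockdown” for “Knockdown”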
# MRP2 [17] = assay: Apparent permeability from apical to basolateral side of MRP2 knockdown human Caco2 cells at 10 uM up to 120 mins by reverse-phase liquid chromatography with triple-quadrupole tandem mass spectrometry analysis; type: ADME, cell-based, Caco-2; summary of the method: as §2
# [18] = Apparent permeability from basolateral to apical side of human Caco2 cells up to 120 mins by Michaelis-Menten equation analysis; type: ADME, cell-based, Caco-2
Compound,Papp [1],Papp [2],Papp [3],Papp [4],Km at 2 h ([18]; Caco-2) [µM],"Vmax ([18]; caco-2, 2 h) [pmol/min/cm2]","Papp B→A at 2 h, 10 µM (MRP2 [5]) [×10⁻⁶ cm/s]","Papp B→A at 2 h, 10 µM [6] [×10⁻⁶ cm/s]","Papp B→A at 2 h, 10 µM (P-gp [7]) [×10⁻⁶ cm/s]",Ratio [8] [%],Ratio [9],Ratio [10],Ratio [11] [%],"efflux ratio at 2 h, 10 µM (MRP2 [12])","Papp B→A at 2 h, 10 µM (BCRP [13]) [×10⁻⁶ cm/s]","Papp A→B at 2 h, 10 µM (BCRP [14]) [×10⁻⁶ cm/s]","Papp A→B at 2 h, 10 µM [15] [×10⁻⁶ cm/s]","Papp A→B at 2 h, 10 µM (P-gp [16]) [×10⁻⁶ cm/s]","Papp A→B at 2 h, 10 µM (MRP2 [17]) [×10⁻⁶ cm/s]"
C[C@H]1O[C@@H](O[C@H]2[C@@H](O)C[C@H](O[C@H]3[C@@H](O)C[C@H](O[C@H]4CC[C@@]5(C)[C@H](CC[C@@H]6[C@@H]5C[C@@H](O)[C@]5(C)[C@@H](C7=CC(=O)OC7)CC[C@]65O)C4)O[C@@H]3C)O[C@@H]2C)C[C@H](O)[C@@H]1O [DIGOXIN],–,–,–,–,–,–,19,20.1,11.8,121,17.7,7.4,100,21.4,9.46,0.54,1.14,1.59,–
O=C1OC(c2ccc(O)c(S(=O)(=O)[O-])c2)(c2ccc(O)c(S(=O)(=O)[O-])c2)c2c(Br)c(Br)c(Br)c(Br)c21.[Na+].[Na+] [SULFOBROMOPHTHALEIN SODIUM],–,–,–,–,–,–,0.9,1.45,–,5,–,–,–,2.6,–,–,0.03,–,0.34
C[C@]12CC[C@@H]3c4ccc(OS(=O)(=O)O)cc4CC[C@H]3[C@@H]1CCC2=O [ESTRONE SULFURIC ACID],–,–,–,–,–,–,33.5,27.2,22.9,128,10.2,43.6,21,62.2,10.5,1.03,0.57,0.52,0.54
CC(C)n1c(/C=C/C(O)CC(O)CC(=O)[O-])c(-c2ccc(F)cc2)c2ccccc21.[Na+] (racemic) [FLUVASTATIN SODIUM],impermeable,impermeable,permeable,impermeable,–,–,48.2,96.1,25.3,–,–,–,–,–,57.3,–,–,–,–

# The next lines start with results.
Papp [1],Papp [2],Papp [3],Papp [4],Km at 2 h ([18]; Caco-2) [µM],"Vmax ([18]; caco-2, 2 h) [pmol/min/cm2]",Compound,"Papp B→A at 2 h, 10 µM (MRP2 [5]) [×10⁻⁶ cm/s]","Papp B→A at 2 h, 10 µM [6] [×10⁻⁶ cm/s]","Papp B→A at 2 h, 10 µM (P-gp [7]) [×10⁻⁶ cm/s]",Ratio [8] [%],Ratio [9],Ratio [10],Ratio [11] [%],"efflux ratio at 2 h, 10 µM (MRP2 [12])","Papp B→A at 2 h, 10 µM (BCRP [13]) [×10⁻⁶ cm/s]","Papp A→B at 2 h, 10 µM (BCRP [14]) [×10⁻⁶ cm/s]","Papp A→B at 2 h, 10 µM [15] [×10⁻⁶ cm/s]","Papp A→B at 2 h, 10 µM (P-gp [16]) [×10⁻⁶ cm/s]","Papp A→B at 2 h, 10 µM (MRP2 [17]) [×10⁻⁶ cm/s]"
impermeable,impermeable,impermeable,impermeable,–,–,CC[C@H](C)C(=O)O[C@H]1C[C@@H](C)C=C2C=C[C@H](C)[C@H](CC[C@@H]3C[C@@H](O)CC(=O)O3)[C@H]21 [LOVASTATIN],–,–,–,–,–,–,–,–,–,–,–,–,–
impermeable,impermeable,permeable,impermeable,98,137,CC(C)c1nc(N(C)S(C)(=O)=O)nc(-c2ccc(F)cc2)c1/C=C/[C@@H](O)C[C@@H](O)CC(=O)[O-].CC(C)c1nc(N(C)S(C)(=O)=O)nc(-c2ccc(F)cc2)c1/C=C/[C@@H](O)C[C@@H](O)CC(=O)[O-].[Ca+2] [ROSUVASTATIN CALCIUM],6.6,14.1,4.6,–,–,–,–,–,5.8,–,–,–,–
